Data set [1] concerns the target T1, G-protein coupled bile acid receptor 1 (Homo sapiens) (UniProt Q8TDU6).
T1 sequence (whole entry): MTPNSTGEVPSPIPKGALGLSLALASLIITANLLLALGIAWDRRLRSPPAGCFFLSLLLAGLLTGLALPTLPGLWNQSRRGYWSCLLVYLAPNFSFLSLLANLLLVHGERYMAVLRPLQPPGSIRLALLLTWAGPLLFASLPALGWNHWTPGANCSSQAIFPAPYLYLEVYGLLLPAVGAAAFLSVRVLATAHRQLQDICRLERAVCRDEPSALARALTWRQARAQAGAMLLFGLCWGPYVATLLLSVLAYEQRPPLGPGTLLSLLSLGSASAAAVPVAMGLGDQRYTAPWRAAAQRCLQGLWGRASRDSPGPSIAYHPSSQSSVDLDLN
Nature of the data set: Agonist activity at human GPBAR1 expressed in HEK293T cells at 10 uM after 18 hrs by cAMP response element driven luciferase reporter gene assay. The format is functional, cell-based.

Data set [2] in a line: Half life in rat liver microsomes at 1 uM up to 40 mins by LC-MS/MS method.
Data set [3] can be described thus: Aqueous solubility of compound in phosphate buffer at pH 7.4//MeOH after 24 hrs by LC-MS/MS method. The format is physicochemical.
A short description of data set [4]: Intrinsic clearance in rat liver microsomes at 1 uM up to 40 mins by LC-MS/MS method. To be noted: read-out: CLH. A general note: Liver microsomes are a subcellular fraction often used to study metabolism.
The nature of data set [5]: Metabolic stability in rat liver microsomes assessed as compound remaining at 1 uM up to 40 mins by LC-MS/MS method relative to control.
Data set [6] has as its system Mus musculus. In words: Hepatoprotective activity against APAP-induced acute liver injury in C57BL/6N mouse assessed as reduction in plasma AST levels at 30 mg/kg, po administered 45 mins after APAP challenge. The class given is functional, organism-based. The method, boiled down: (§1)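 C57Bl6 mice given a single 500 mg/kg APAP dose, with test agent at 30 mg/kg; surviving mice sacrificed 24 h later, blood and liver collected. Endpoints: serum AST/ALT, liver H&E histology, hepatic Ugt1a1/Ugt2b1/Sult1a1 mRNA, hepatic GSH, SOD activity and MDA, and plasma APAP, APAP-glucuronide and APAP-sulfate by LC–MS/MS. Mean ± SEM, 5–8 animals per group.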

Data set [7] deals with Mus musculus. Nature of the data set: Hepatoprotective activity against APAP-induced acute liver injury in C57BL/6N mouse assessed as reduction in plasma ALT levels at 30 mg/kg, po administered 45 mins after APAP challenge. The format is functional, organism-based. The essentials: as §1
The target in data set [8] is T2, Peroxisome proliferator-activated receptor gamma (Homo sapiens) (UniProt P37231).
T2 sequence (whole entry): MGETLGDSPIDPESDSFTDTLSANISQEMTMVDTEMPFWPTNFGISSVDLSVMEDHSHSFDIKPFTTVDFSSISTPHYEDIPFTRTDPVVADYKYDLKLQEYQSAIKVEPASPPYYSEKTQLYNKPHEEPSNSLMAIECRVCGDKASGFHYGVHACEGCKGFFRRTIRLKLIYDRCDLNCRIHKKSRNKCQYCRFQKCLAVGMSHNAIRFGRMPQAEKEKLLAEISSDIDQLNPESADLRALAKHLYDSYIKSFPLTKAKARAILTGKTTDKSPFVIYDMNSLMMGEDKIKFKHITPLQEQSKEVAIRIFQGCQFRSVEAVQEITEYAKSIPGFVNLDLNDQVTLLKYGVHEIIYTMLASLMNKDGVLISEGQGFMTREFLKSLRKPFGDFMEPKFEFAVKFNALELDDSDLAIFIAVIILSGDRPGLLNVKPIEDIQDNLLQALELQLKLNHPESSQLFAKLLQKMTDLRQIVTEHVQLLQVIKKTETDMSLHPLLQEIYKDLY
Nature of the data set: Transactivation of Gal4-fused PPARgamma LBD (unknown origin) expressed in HepG2 cells at 10 uM after 18 hrs by dual-glo luciferase assay. The format is cell-based.

Data set [9] deals with T3, Oxysterols receptor LXR-alpha (Homo sapiens) (UniProt Q13133).
T3 sequence (whole entry): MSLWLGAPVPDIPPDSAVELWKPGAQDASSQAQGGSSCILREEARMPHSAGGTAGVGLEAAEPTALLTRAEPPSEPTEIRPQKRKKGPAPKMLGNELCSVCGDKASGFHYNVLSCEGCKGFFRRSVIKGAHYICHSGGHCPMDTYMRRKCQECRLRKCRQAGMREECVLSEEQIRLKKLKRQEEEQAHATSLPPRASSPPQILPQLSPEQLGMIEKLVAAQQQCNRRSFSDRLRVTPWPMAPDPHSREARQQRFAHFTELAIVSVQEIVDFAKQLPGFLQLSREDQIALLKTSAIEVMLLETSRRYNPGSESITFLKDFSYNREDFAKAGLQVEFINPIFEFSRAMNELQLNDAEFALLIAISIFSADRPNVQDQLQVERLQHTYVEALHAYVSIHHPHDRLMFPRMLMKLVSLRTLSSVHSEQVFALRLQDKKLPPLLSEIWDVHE
Nature of the data set: Transactivation of Gal4-fused LXRalpha LBD (unknown origin) expressed in HepG2 cells at 10 uM after 18 hrs by dual-glo luciferase assay. The class given is cell-based.

Data set [10] deals with T4, Oxysterols receptor LXR-beta (Homo sapiens) (UniProt P55055).
T4 sequence (whole entry): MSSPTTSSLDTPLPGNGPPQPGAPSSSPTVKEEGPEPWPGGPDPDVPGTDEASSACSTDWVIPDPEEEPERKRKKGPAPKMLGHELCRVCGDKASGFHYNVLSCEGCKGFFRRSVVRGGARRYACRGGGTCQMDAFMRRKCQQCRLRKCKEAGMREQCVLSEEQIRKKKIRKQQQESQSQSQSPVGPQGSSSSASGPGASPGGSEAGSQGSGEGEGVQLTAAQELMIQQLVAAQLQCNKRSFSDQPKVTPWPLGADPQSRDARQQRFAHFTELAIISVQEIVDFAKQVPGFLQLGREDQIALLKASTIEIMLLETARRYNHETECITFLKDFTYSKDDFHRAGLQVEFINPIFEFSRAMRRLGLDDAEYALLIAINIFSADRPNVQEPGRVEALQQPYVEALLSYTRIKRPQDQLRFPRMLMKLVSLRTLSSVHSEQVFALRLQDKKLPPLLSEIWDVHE
In words: Transactivation of Gal4-fused LXRbeta LBD (unknown origin) expressed in HepG2 cells at 10 uM after 18 hrs by dual-glo luciferase assay. The format is cell-based.

From ChEMBL document CHEMBL4433207, “Novel Isoxazole Derivatives with Potent FXR Agonistic Activity Prevent Acetaminophen-Induced Liver Injury” (ACS Med Chem Lett, 2019) come the findings set out here.

In brackets after ≈: the same amount, converted by molar mass. Activity calls are given as the source filed them. The rule behind the calls is not given here. Some results are limits rather than exact numbers.

The term half-life denotes the time in which the quantity being followed falls by half. Low readings indicate rapid decline, high ones slow decline. A word on the solubility: it is the concentration that dissolves in the medium under given conditions. Low readings indicate little dissolved substance, high ones much dissolved substance. Broadly, the fraction remaining is what is left of the initial amount, in per cent.

Turning to `CC(C)c1onc(-c2c(Cl)cccc2Cl)c1COc1cccc(C#N)c1`, the result in data set [1] was inactive.

On to `COC(=O)c1cccc(OCc2ccc(OCc3c(-c4c(Cl)cccc4Cl)noc3C(C)C)cc2)c1`, for which the result in [1] was inactive.

Turning to `CC(C)c1onc(-c2c(Cl)cccc2Cl)c1COc1ccc(CO)cc1`, the outcome in [1] was inactive.

Consider `CC(C)c1onc(-c2c(Cl)cccc2Cl)c1COc1ccc(COc2ccc(CO)cc2)cc1`, for which, in data set [1], the result was inactive.

In turn, `CC[C@H]1[C@@H](O)[C@@H]2[C@H](CC[C@]3(C)[C@@H]([C@H](C)CCC(=O)O)CC[C@@H]23)[C@@]2(C)CC[C@@H](O)C[C@@H]12` [OBETICHOLIC ACID] showed a half-life at 1 µM in [2] of 21 min. In data set [3], this compound had a solubility at 24 h of more than 200 µM. Besides, the microsomal CLint at 1 µM in data set [4] amounted to 109 µL/min/mg. In data set [5], the amount remaining at 40 min, 1 µM is 27%.

Regarding `CC(C)c1onc(-c2c(Cl)cccc2Cl)c1COc1ccc(C(=O)O)cc1`, the outcome in data set [1] was inactive.

In the case of `CC(C)c1onc(-c2c(Cl)cccc2Cl)c1COc1cccc(C(=O)O)c1`, the result in data set [1] was inactive.

For `CC(C)c1onc(-c2c(Cl)cccc2Cl)c1COc1ccc(COc2ccc(C#N)cc2)cc1`, in data set [1], the result was inactive.

As to `CC(C)c1onc(-c2c(Cl)cccc2Cl)c1COc1ccc(S(C)(=O)=O)cc1`, the result in data set [1] was inactive.

For the compound `COC(=O)c1cccc(OCc2c(-c3c(Cl)cccc3Cl)noc2C(C)C)c1`, the outcome in data set [1] was inactive.

`CC(C)c1onc(-c2c(Cl)cccc2Cl)c1COc1ccccc1`: the result in data set [1] was inactive.

As for `CC(C)c1onc(-c2c(Cl)cccc2Cl)c1COc1ccc(/C=C/c2cccc(C(=O)O)c2)c(Cl)c1`, in [2], the half-life at 1 µM is 41 min. The same compound yielded a solubility at 24 h in data set [3] of 152 µM (≈ 82.5 µg/mL). Also, the microsomal CLint at 1 µM in data set [4] was 56 µL/min/mg. The result in the data set with Mus musculus [6] and in the data set with Mus musculus [7] was Active. The fraction remaining at 40 min, 1 µM in data set [5] was found to be 48%.

For `CC(C)c1onc(-c2c(Cl)cccc2Cl)c1COc1ccc(COc2cccc(CO)c2)cc1`, the outcome in [1] was inactive.

With `COC(=O)c1ccc(OCc2ccc(OCc3c(-c4c(Cl)cccc4Cl)noc3C(C)C)cc2)cc1`, the outcome in [1] was inactive.

For `CC(C)c1onc(-c2c(Cl)cccc2Cl)c1COc1cccc(CO)c1`, the outcome in data set [1] was inactive.

For the compound `COC(=O)c1ccc(OCc2c(-c3c(Cl)cccc3Cl)noc2C(C)C)cc1`, in data set [1], the outcome was inactive.

On to `CC(C)c1onc(-c2c(Cl)cccc2Cl)c1COc1ccc(C#N)cc1`, for which, in data set [1], the result was inactive.

For the compound `CC(C)c1onc(-c2c(Cl)cccc2Cl)c1COc1ccc(COc2cccc(C(=O)O)c2)cc1`, the result in [8], in data set [9], in data set [10] and in [1] was inactive.

As to `CC(C)c1onc(-c2c(Cl)cccc2Cl)c1COc1ccc(COc2cccc(C#N)c2)cc1`, the result in data set [1] was inactive.

On to `COC(=O)c1cccc(-c2ccc(OCc3c(-c4c(Cl)cccc4Cl)noc3C(C)C)cc2)c1`, for which the outcome in data set [1] was inactive.

As for `CC(C)c1onc(-c2c(Cl)cccc2Cl)c1COc1ccc(-c2cccc(CO)c2)cc1`, the result in data set [1] was inactive.

Regarding `CC(C)c1onc(-c2c(Cl)cccc2Cl)c1COc1ccc(-c2cccc(C(=O)O)c2)cc1`, the outcome in data set [1] was inactive.
